procasp7 counter = procaspase-7 activators, primary screen, counter-screen for procaspase-3 activator project, biochemical, absorbance, HTS, human; activation, % at 8.5 µM; AID 463210, 2010; Caspase-7 (Homo sapiens), P55210; recombinant procaspase-7, Ac-DEVD-pNA absorbance 405 nm; D23A/D198A/D206A triple mutant, cannot self-cleave; scale: DMSO 0, 5 µM enzyme 100; 0.093% of 330,000 active;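 active = percent activation above the screen-wide mean plus 3 SD, cut at about 25% in these data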
Target sequence (P55210 whole entry D23A/D198A/D206A): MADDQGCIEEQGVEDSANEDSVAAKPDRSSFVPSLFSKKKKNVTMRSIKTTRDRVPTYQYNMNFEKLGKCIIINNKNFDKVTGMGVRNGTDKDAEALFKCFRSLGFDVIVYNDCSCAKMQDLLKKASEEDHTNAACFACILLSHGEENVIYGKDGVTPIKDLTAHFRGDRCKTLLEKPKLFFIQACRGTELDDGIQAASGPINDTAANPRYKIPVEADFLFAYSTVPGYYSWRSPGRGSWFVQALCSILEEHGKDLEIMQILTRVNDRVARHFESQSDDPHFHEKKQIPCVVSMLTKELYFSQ
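System: Uncleavable procaspase-7 mutant enzyme; Amount: 2 µM procaspase-7 mutant as dispensed; Schedule: 1 h compound preincubation, 2 h substrate cleavage, 25 °C; Measured by: 405 nm absorbance of p-nitroaniline; Evaluation: percent activation from buffer-corrected 0–120 min absorbance change; Control set: low DMSO alone, high DMSO plus 5 µM PC-7.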
aDG glyco up = activators of alpha-DG glycosylation, primary screen, uHTS, Pro5-aDG cells, AlphaScreen. alpha-DG glycosylation AlphaScreen (IIH6); 0% Pro5, 100% B10-LARGE cell signal. activation, % at 10 µM. 0.22% of 360,000 active. AID 624168, 2012;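 active = activation of at least 8% versus controls, or a plate z-score of at least 8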;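 also: Pro5 are CHO cells carrying HIG-tagged alpha-DG that lacks glycosylation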
proCasp3 act = activators of human procaspase-3 D3A mutant, primary screen, biochemical, absorbance, PC-3 D3A mutant, single concentration. Caspase-3 (Homo sapiens), P42574. activation, % at 8.5 µM. recombinant procaspase-3 D3A, Ac-DEVD-pNA absorbance 405 nm. 0.11% of 330,000 active. AID 463141, 2010;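 active = activation above the mean of all tested compounds plus 3 SD, cut at about 21% in these data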
Target sequence (P42574 whole entry D9A/D28A/D175A): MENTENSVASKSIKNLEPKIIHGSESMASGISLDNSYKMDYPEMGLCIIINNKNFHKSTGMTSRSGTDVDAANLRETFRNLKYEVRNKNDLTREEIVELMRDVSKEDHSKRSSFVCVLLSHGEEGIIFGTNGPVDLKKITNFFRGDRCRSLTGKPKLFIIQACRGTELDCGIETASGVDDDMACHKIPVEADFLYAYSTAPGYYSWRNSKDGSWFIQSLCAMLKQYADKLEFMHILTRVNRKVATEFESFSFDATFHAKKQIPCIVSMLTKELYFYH
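Compound: 8.5 µM single point, 0.8% DMSO / Material: Autoprocessing-dead procaspase-3 D3A mutant enzyme / Timing: 1 h preincubation plus 2 h reaction at 25 °C / Medium: Zinc-free HEPES/NaCl buffer with 0.01% Triton X-100 at pH 7.4 / Technique: 405 nm absorbance of p-nitroaniline, reads at 0 and 120 min / Repeats: one well per compound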
NR3A LBD binder = binders of NR3A ligand-binding domain, primary screen, biophysical, differential scanning fluorimetry, uHTS | Glutamate receptor ionotropic, NMDA 3A (GRIN3A) ligand-binding domain | NR3A LBD differential scanning fluorimetry, Tm shift; 0% = protein alone, 100% = glycine-bound protein | Tm shift relative to glycine control, % at 25 µM | 2.5% of 340,000 active | AID 1259313, 2017;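 active = melting temperature shift of at least 10% of the positive control shift, at one fixed dose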
MPTP inh = mitochondrial permeability transition pore inhibitors, primary screen, biochemical, isolated mouse mitochondria, absorbance | Ca2+ swelling absorbance, 30 min | inhibition, % at 10 µM | 1.4% of 360,000 active | AID 602449, 2012;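 active = inhibition of 50% or more, scaled per plate between neutral and stimulator controls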
Rh123 counter = fluorescence retest of MPTP screen hits in isolated mitochondria, single concentration; inhibition, % at 10 µM; 78% of 5,000 active; shares compounds with MPTP inh; membrane potential, Rhodamine 123 fluorescence; in the data active = inhibition above about 22%
MPTP swell DR = mitochondrial permeability transition pore inhibitors, dose response, biochemical, absorbance, uHTS hits | shares compounds with MPTP inh | isolated mitochondria swelling | IC50, µM | 58% of 780 active | AID 651561, 2012; in the data active = IC50 below about 20 µM
MPTP counter DR = fluorescent counter-screen in isolated mitochondria, dose response, counter-screen for MPTP inhibitor project, biochemical, fluorescence, uHTS hits; shares compounds with MPTP inh; isolated mitochondria counterscreen, fluorescence read-out; IC50, µM; 49% of 780 active; in the data active = IC50 below about 80 µM
Each line names hits and unclear results; the compound was inactive in the other large screens (follow-up assays come after a bar, where shown). Hits are enriched below; roughly 3.7% of the tested compounds scored in any of these assays.

Cc1ccc(S(=O)(=O)NCCC(=O)NCCc2ccc(S(N)(=O)=O)cc2)cc1C	none
O=C(NNc1c2ccccc2nc2ccccc12)c1cccc(O)c1	none
CCOc1ccccc1OCC(=O)NC1CCSc2ccccc21 (configuration not stated)	none (no result: procasp7 counter, proCasp3 act, NR3A LBD binder)
Cc1ccc(NC(=O)C(C)OC(=O)CCN=C2NS(=O)(=O)c3ccccc32)cc1 (configuration not stated)	none
O=C(Nc1cccc(S(=O)(=O)Nc2ccc(Cl)cc2)c1)c1cc2c(s1)CCCC2	NR3A LBD binder 32, MPTP inh 97 | Rh123 counter 83
O=C(Nc1cccc(C(F)(F)F)c1)n1cc(-c2ccccn2)c(N2CCOCC2)n1	MPTP inh 86.5 | Rh123 counter 96.0
Cc1ccc(S(=O)(=O)NCc2ccncc2)cc1C	MPTP inh 77 | Rh123 counter 76
Cc1cc(C(=O)COC(=O)c2ccc(N)c([N+](=O)[O-])c2)c(C)n1-c1ccc2c(c1)OCO2	none
O=[N+]([O-])c1ccc2nc(-c3ccc(Cl)cc3)[nH]c2c1	NR3A LBD binder 28, MPTP inh 92 | Rh123 counter 86
S=C(NCc1cccnc1)Nc1ccc(Oc2ccccc2)cc1	MPTP inh 69 | Rh123 counter 60
CCOC1=C2[C@@H](CN(S(=O)(=O)c3ccc(C)cc3)[C@H]2c2ccccc2)[C@H]2C(=O)N(Cc3ccccc3)C(=O)[C@H]2C1	none (no result: procasp7 counter, proCasp3 act, NR3A LBD binder)
COc1ccc(Cl)cc1NC(=O)CSc1nc2[nH]ncc2c(=O)[nH]1	none (no result: procasp7 counter, proCasp3 act, NR3A LBD binder)
CCCNC(=O)C1CCN(S(=O)(=O)c2cccc3nonc23)CC1	none
Cc1ccc2[nH]c3c(N4CCc5ccccc5C4)ncnc3c2c1	aDG glyco up 6.7, MPTP inh 105.6 | Rh123 counter 92.6
COc1ccc(OC)c(NC(=O)c2cc(-c3cc(Cl)ccc3O)n[nH]2)c1	NR3A LBD binder 33, MPTP inh 85 | Rh123 counter 61
Cc1ccc(NS(=O)(=O)c2cc([N+](=O)[O-])ccc2NNC(=S)Nc2cccc(Cl)c2)c(C)c1	MPTP inh 86 | Rh123 counter inactive
O=C(Nc1ccc(OCc2ccccc2)cc1)c1ccccc1	none
CCOc1ccc(NC(=O)c2ccc(N)cc2)cc1	none
Nc1ccn([C@@H]2O[C@H](C(=O)N[C@H](CO)c3ccccc3)[C@@H](O)[C@H]2O)c(=O)n1	none (no result: procasp7 counter, proCasp3 act, NR3A LBD binder)
Oc1ccccc1C=NNC(=S)Nc1ccc(F)cc1	NR3A LBD binder 14, MPTP inh 63 (no result: procasp7 counter, proCasp3 act) | Rh123 counter 71
N#C/C(=C(/O)COC(=O)c1ccc(C#N)cc1)c1nc2ccccc2s1	MPTP inh 79 | Rh123 counter 88
Cc1ccc(C(=O)NNC(=S)NC(=O)c2ccc(Cl)cc2Cl)cc1	MPTP inh 87.9 | Rh123 counter inactive
Cc1ccc(Nc2nc3nonc3[nH]c2=O)cc1C	MPTP inh 69 | Rh123 counter 102
COc1ccccc1NC(=O)c1c(Nc2ccccc2F)sc(C(=O)Nc2cccc(Cl)c2)c1N	NR3A LBD binder 29, MPTP inh 78 | Rh123 counter 46
Cc1cc(OCC(=O)Nc2cccc(S(=O)(=O)NC3=NCCCCC3)c2)ccc1Cl	MPTP inh 86.9 | Rh123 counter 86.5
O=C(Nc1nnc(-c2ccc(Cl)cc2)o1)c1nc2ccccc2s1	MPTP inh 96.8 | Rh123 counter inactive | MPTP swell DR 2.62 | MPTP counter DR 12.8
O=C(Nc1ccc(Oc2ccc(Cl)cc2)c(Cl)c1)c1cc(I)cc(I)c1O	NR3A LBD binder 31, MPTP inh 106 | Rh123 counter 74
N=c1n(CCO)c2ccccc2n1CCOc1ccc(Cl)cc1Cl	MPTP inh 87 | Rh123 counter inactive | MPTP swell DR 4 | MPTP counter DR 29
CCCCC(=O)Nc1ccc(C)c(S(=O)(=O)N2CCCCCC2)c1	none
O=S(=O)(NCC(Nc1ccc(Cl)cc1)c1ccccc1)c1ccc(Cl)cc1 (configuration not stated)	NR3A LBD binder 28, MPTP inh 87 | Rh123 counter 85
COc1cc(/C=C2/C(=O)c3cccc([N+](=O)[O-])c3C2=O)c(Br)cc1O	MPTP inh 134 | Rh123 counter 53
CC(=O)OCC(=O)C1CCC2C3CC=C4CC(O)CCC4(C)C3CCC12C (configuration not stated)	none
Cc1ccc(NC(=O)C(C)c2ccc(-c3ccccc3)c(F)c2)cc1 (configuration not stated)	MPTP inh 89 | Rh123 counter 110
NC(C(=O)O)C1ON=C(Cl)C1O (configuration not stated)	none (no result: procasp7 counter, proCasp3 act)
CSc1nsc(SCC(=O)Nc2ccccc2)n1	none
COc1cc2c(cc1NC(=S)Nc1cccc(C(F)(F)F)c1)oc1ccccc12	NR3A LBD binder 29, MPTP inh 94 | Rh123 counter 80
O=C(Nc1cc(S(=O)(=O)Nc2ccccc2Cl)ccc1O)c1cc2c(s1)CCCC2	NR3A LBD binder 12, MPTP inh 89 | Rh123 counter 83
Cc1cc(/C(N)=N/OC(=O)Nc2ccccc2)no1	none
CCCCCn1c(N)c(-c2nc3ccccc3o2)c2c([N+](=O)[O-])nn(C)c(=O)c21	none
Cc1nnsc1C(=O)NC(=O)Nc1ccc(F)c(Cl)c1	MPTP inh 59 | Rh123 counter 76
O=C(Nc1ccccc1)Nc1cccc(C(F)(F)F)c1	NR3A LBD binder 26.6, MPTP inh 96.5 | Rh123 counter 97.5

Compound activity: PubChem BioAssay, several laboratories
